Reference: ChEMBL document CHEMBL1150264, “Design and microwave-assisted synthesis of novel macrocyclic peptides active at melanocortin receptors: discovery of potent and selective hMC5R receptor antagonists” (J Med Chem, 2008)
Active and inactive are the calls of the source. The rule behind the calls is not given here.

How the values were obtained:
Melanocortin receptor 4 [1] = target: T1, Melanocortin receptor 4 (Homo sapiens, UniProt P32245); assay: Agonist activity at human melanocortin 4 receptor expressed in HEK293 cells assessed as cAMP accumulation at 10 uM realtive to MT2; type: functional, cell-based
T1 sequence (P32245 whole entry): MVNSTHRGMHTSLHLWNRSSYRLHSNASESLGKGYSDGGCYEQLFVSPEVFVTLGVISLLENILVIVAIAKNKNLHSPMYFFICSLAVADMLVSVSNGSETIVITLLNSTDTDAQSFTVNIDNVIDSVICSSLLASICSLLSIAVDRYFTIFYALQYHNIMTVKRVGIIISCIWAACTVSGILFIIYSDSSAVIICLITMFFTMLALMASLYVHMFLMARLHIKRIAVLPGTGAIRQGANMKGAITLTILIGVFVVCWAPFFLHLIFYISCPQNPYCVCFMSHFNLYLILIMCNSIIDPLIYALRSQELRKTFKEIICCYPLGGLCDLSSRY
Procedure, shortened: (§1)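 cAMP accumulation assay in stably transfected HEK293 cells: 0.5 mM IBMX preincubation, 3 min ligand exposure at 37 °C, [3H]cAMP/PKA binding read-out against a standard curve. The cAMP produced at 10 μM ligand is expressed as percent of that produced by 10 μM MT-II (% max effect).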

[2] = target: T2, Melanocyte-stimulating hormone receptor (Homo sapiens, UniProt Q01726); assay: Agonist activity at human melanocortin 1 receptor expressed in HEK293 cells assessed as cAMP accumulation at 10 uM realtive to MT2; type: functional, cell-based; procedure, shortened: as §1
Target sequence in this assay (Q01726 whole entry, looked up): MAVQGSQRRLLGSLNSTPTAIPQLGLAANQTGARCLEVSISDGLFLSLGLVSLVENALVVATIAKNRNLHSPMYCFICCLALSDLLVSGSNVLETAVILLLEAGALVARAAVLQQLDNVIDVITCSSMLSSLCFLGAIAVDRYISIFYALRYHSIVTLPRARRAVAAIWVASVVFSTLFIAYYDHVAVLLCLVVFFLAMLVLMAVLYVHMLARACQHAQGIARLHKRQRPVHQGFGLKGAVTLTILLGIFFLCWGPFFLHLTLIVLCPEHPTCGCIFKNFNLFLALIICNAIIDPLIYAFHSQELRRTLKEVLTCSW

Melanocortin receptor 3 [3] = target: T3, Melanocortin receptor 3 (Homo sapiens, UniProt P41968); assay: Agonist activity at human melanocortin 3 receptor expressed in HEK293 cells assessed as cAMP accumulation at 10 uM realtive to MT2; type: functional, cell-based; procedure, shortened: as §1
T3 sequence (P41968 whole entry): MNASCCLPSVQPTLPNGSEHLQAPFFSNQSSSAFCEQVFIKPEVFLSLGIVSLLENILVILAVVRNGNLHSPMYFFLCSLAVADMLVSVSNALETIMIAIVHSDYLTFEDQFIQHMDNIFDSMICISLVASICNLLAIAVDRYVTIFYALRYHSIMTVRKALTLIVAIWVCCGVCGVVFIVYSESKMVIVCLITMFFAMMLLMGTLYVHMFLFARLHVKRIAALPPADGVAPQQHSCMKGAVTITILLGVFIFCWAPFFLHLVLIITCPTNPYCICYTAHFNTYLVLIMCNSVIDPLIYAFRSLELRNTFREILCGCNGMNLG

Melanocortin receptor 5 [4] = target: T4, Melanocortin receptor 5 (Homo sapiens, UniProt P33032); assay: Agonist activity at human melanocortin 5 receptor expressed in HEK293 cells assessed as cAMP accumulation at 10 uM realtive to MT2; type: functional, cell-based; procedure, shortened: as §1
T4 sequence (P33032 whole entry): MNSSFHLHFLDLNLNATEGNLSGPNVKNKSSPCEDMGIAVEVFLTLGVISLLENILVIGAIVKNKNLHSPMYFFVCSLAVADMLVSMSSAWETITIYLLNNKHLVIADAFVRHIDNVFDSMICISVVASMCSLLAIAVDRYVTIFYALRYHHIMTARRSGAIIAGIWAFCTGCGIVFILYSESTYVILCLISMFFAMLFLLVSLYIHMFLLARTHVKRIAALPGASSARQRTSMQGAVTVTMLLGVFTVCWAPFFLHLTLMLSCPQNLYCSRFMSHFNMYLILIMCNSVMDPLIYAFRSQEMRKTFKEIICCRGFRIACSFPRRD

Melanocortin receptor 5 [5] = target: T4, Melanocortin receptor 5; assay: Agonist activity at human melanocortin 5 receptor expressed in HEK293 cells assessed as cAMP accumulation at 10 uM; type: functional, cell-based; procedure, shortened: as §1
Melanocortin receptor 4 [6] = target: T1, Melanocortin receptor 4; assay: Displacement of [125I]-[Nle4, D-Phe7]alpha-MSH from human melanocortin 4 receptor expressed in HEK293 cells at 10 uM; type: cell-based
Melanocortin receptor 5 [7] = target: T4, Melanocortin receptor 5; assay: Displacement of [125I]-[Nle4, D-Phe7]alpha-MSH from human melanocortin 5 receptor expressed in HEK293 cells at 10 uM; type: cell-based
[8] = target: T2, Melanocyte-stimulating hormone receptor; assay: Agonist activity at human melanocortin 1 receptor expressed in HEK293 cells assessed as cAMP accumulation at 10 uM; type: functional, cell-based; procedure, shortened: as §1
Target sequence in this assay (Q01726 whole entry, looked up): as the sequence (Q01726 whole entry, looked up) above

[9] = target: T2, Melanocyte-stimulating hormone receptor; assay: Displacement of [125I]-[Nle4, D-Phe7]alpha-MSH from human melanocortin 1 receptor expressed in HEK293 cells at 10 uM; type: cell-based
Target sequence in this assay (Q01726 whole entry, looked up): as above

Melanocortin receptor 4 [10] = target: T1, Melanocortin receptor 4; assay: Agonist activity at human melanocortin 4 receptor expressed in HEK293 cells assessed as cAMP accumulation at 10 uM; type: functional, cell-based; procedure, shortened: as §1
Melanocortin receptor 3 [11] = target: T3, Melanocortin receptor 3; assay: Agonist activity at human melanocortin 3 receptor expressed in HEK293 cells assessed as cAMP accumulation at 10 uM; type: functional, cell-based; procedure, shortened: as §1
Melanocortin receptor 3 [12] = target: T3, Melanocortin receptor 3; assay: Displacement of [125I]-[Nle4, D-Phe7]alpha-MSH from human melanocortin 3 receptor expressed in HEK293 cells at 10 uM; type: cell-based
[13] = target: T2, Melanocyte-stimulating hormone receptor; assay: Displacement of [125I]-[Nle4, D-Phe7]alpha-MSH from human melanocortin 1 receptor expressed in HEK293 cells; type: cell-based
Procedure, shortened: (§2)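 Whole HEK293 cells stably expressing each hMCR, seeded 48 h before assay (50000 cells/well), washed in MEM with 25 mM bicarbonate. Cells incubated 40 min at 37 °C with unlabeled peptide plus [125I]-NDP-α-MSH (33.06 pM, 20000 cpm/well) in MEM, 25 mM HEPES pH 7.4, 0.2% BSA, 1 mM 1,10-phenanthroline, leupeptin, bacitracin. Cells washed, lysed with NaOH/Triton X-100, and gamma-counted. IC50 by nonlinear fit, two experiments in triplicate […].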
Target sequence in this assay (Q01726 whole entry): as the sequence (Q01726 whole entry, looked up) above

Melanocortin receptor 3 [14] = target: T3, Melanocortin receptor 3; assay: Displacement of [125I]-[Nle4, D-Phe7]alpha-MSH from human melanocortin 3 receptor expressed in HEK293 cells; type: cell-based; procedure, shortened: as §2
[15] = target: T2, Melanocyte-stimulating hormone receptor; assay: Agonist activity at human melanocortin 1 receptor expressed in HEK293 cells assessed as cAMP accumulation; type: functional, cell-based; settings: hek293
Procedure, shortened: (§3)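 Stably transfected HEK293 cells seeded 48 h before assay (50000 cells/well), rinsed, preincubated 1 min at 37 °C in Earle's balanced salt solution with 0.5 mM IBMX, then given peptide at varying concentrations for 3 min at 37 °C. Stopped with ice-cold Tris/EDTA and boiling 7 min. cAMP measured by [3H]cAMP competition for PKA against a standard curve. EC50 by nonlinear least-squares fit, mean of two experiments in triplicate.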
Target sequence in this assay (Q01726 whole entry): as the sequence (Q01726 whole entry, looked up) above

Melanocortin receptor 3 [16] = target: T3, Melanocortin receptor 3; assay: Agonist activity at human melanocortin 3 receptor expressed in HEK293 cells assessed as cAMP accumulation; type: functional, cell-based; procedure, shortened: as §3

Row | SMILES | Activity (Melanocortin receptor 4 [1]) [%] | Activity [2] [%] | Activity (Melanocortin receptor 3 [3]) [%] | Activity (Melanocortin receptor 5 [4]) [%] | Activity (Melanocortin receptor 5 [5]) | Activity (Melanocortin receptor 4 [6]) | Activity (Melanocortin receptor 5 [7]) | Activity [8] | Activity [9] | Activity (Melanocortin receptor 4 [10]) | Activity (Melanocortin receptor 3 [11]) | Activity (Melanocortin receptor 3 [12]) | IC50 [13] [nM] | IC50 (Melanocortin receptor 3 [14]; hek293) [nM] | EC50 [15] [nM] | IC50 ([13]; hek293) [nM] | EC50 (Melanocortin receptor 3 [16]; hek293) [nM] | IC50 (Melanocortin receptor 3 [14]) [nM] | EC50 (Melanocortin receptor 3 [16]) [nM]
1 | N=C(N)NCCC[C@@H]1NC(=O)[C@@H](Cc2ccccc2)NC(=O)[C@H]2C[C@@H](O)CN2C(=O)c2cc([N+](=O)[O-])ccc2SC[C@@H](C(N)=O)NC(=O)[C@H](Cc2c[nH]c3ccccc23)NC1=O | 0 | 0 | 0 | 0 | inactive | inactive | inactive | inactive | inactive | inactive | inactive | inactive |  |  |  |  |  |  | 
2 | N=C(N)NCCC[C@@H]1NC(=O)[C@@H](Cc2ccccc2)NC(=O)[C@H](Cc2cnc[nH]2)NC(=O)c2cc([N+](=O)[O-])ccc2SC[C@@H](C(N)=O)NC(=O)[C@H](Cc2ccccc2)NC1=O | 0 | 0 | 0 | 0 | inactive | inactive | inactive | inactive |  | inactive | inactive | inactive | > 1000 |  |  |  |  |  | 
3 | NC(=O)[C@@H]1CSc2ccc([N+](=O)[O-])cc2C(=O)N[C@@H](Cc2cnc[nH]2)C(=O)N[C@@H](Cc2ccc(N)cc2)C(=O)N[C@@H](CCCN=C(N)N)C(=O)N[C@@H](Cc2c[nH]c3ccccc23)C(=O)N1 |  |  |  |  |  |  |  |  |  |  |  |  |  | > 1000 | > 1000 | > 10000 | 150 |  | 
4 | N=C(N)NCCC[C@@H]1NC(=O)[C@@H](Cc2ccccc2)NC(=O)[C@H](Cc2cnc[nH]2)NC(=O)c2cc([N+](=O)[O-])ccc2SC[C@@H](C(N)=O)NC(=O)[C@@H](Cc2ccccc2)NC1=O | 0 | 0 | 0 | 0 | inactive | inactive | inactive | inactive | inactive | inactive | inactive | inactive |  |  |  |  |  |  | 
5 | N=C(N)NCCC[C@@H]1NC(=O)[C@@H](Cc2ccccc2)NC(=O)[C@H]2CCCN2C(=O)c2cc([N+](=O)[O-])ccc2SC[C@@H](C(N)=O)NC(=O)[C@H](Cc2c[nH]c3ccccc23)NC1=O | 0 | 0 | 0 | 0 | inactive | inactive | inactive | inactive |  | inactive | inactive | inactive |  |  |  | > 1500 |  |  | 
6 | N=C(N)NCCC[C@@H]1NC(=O)[C@H](CCCNC(N)=O)NC(=O)[C@H](Cc2cnc[nH]2)NC(=O)c2cc([N+](=O)[O-])ccc2SC[C@@H](C(N)=O)NC(=O)[C@H](Cc2c[nH]c3ccccc23)NC1=O | 0 | 0 | 0 | 0 | inactive | inactive | inactive | inactive | inactive | inactive | inactive | inactive |  |  |  |  |  |  | 
7 | N=C(N)NCCC[C@@H]1NC(=O)[C@H](Cc2ccc(N)cc2)NC(=O)[C@H](Cc2cnc[nH]2)NC(=O)c2cc([N+](=O)[O-])ccc2SC[C@@H](C(N)=O)NC(=O)[C@H](Cc2c[nH]c3ccccc23)NC1=O | 0 | 9 | 5 | 0 | inactive | inactive | inactive |  |  | inactive |  |  |  |  |  |  |  |  | 
8 | NCCC[C@@H]1NC(=O)[C@@H](Cc2ccccc2)NC(=O)[C@H](Cc2cnc[nH]2)NC(=O)c2cc([N+](=O)[O-])ccc2SC[C@@H](C(N)=O)NC(=O)[C@H](Cc2c[nH]c3ccccc23)NC1=O | 0 | 0 | 0 | 0 | inactive | inactive | inactive | inactive | inactive | inactive | inactive | inactive |  |  |  |  |  |  | 
9 | NCCCC[C@@H]1NC(=O)[C@@H](Cc2ccccc2)NC(=O)[C@H](Cc2cnc[nH]2)NC(=O)c2cc([N+](=O)[O-])ccc2SC[C@@H](C(N)=O)NC(=O)[C@H](Cc2c[nH]c3ccccc23)NC1=O | 0 | 0 | 0 | 0 | inactive | inactive | inactive | inactive | inactive | inactive | inactive |  |  |  |  |  |  | > 1000 | 
10 | NC(=O)[C@@H]1CSc2ccc([N+](=O)[O-])cc2C(=O)N[C@@H](Cc2cnc[nH]2)C(=O)N[C@H](Cc2ccccc2)C(=O)N[C@@H](CCCN=C(N)N)C(=O)N[C@H](Cc2ccc3ccccc3c2)C(=O)N1 |  |  |  |  |  |  |  |  |  |  |  |  |  |  |  |  |  | > 8000 | 330

The next lines start with the values.

Row | Activity (Melanocortin receptor 4 [1]) [%] | Activity [2] [%] | Activity (Melanocortin receptor 3 [3]) [%] | Activity (Melanocortin receptor 5 [4]) [%] | Activity (Melanocortin receptor 5 [5]) | Activity (Melanocortin receptor 4 [6]) | Activity (Melanocortin receptor 5 [7]) | Activity [8] | Activity [9] | Activity (Melanocortin receptor 4 [10]) | Activity (Melanocortin receptor 3 [11]) | Activity (Melanocortin receptor 3 [12]) | IC50 [13] [nM] | IC50 (Melanocortin receptor 3 [14]; hek293) [nM] | EC50 [15] [nM] | IC50 ([13]; hek293) [nM] | EC50 (Melanocortin receptor 3 [16]; hek293) [nM] | IC50 (Melanocortin receptor 3 [14]) [nM] | EC50 (Melanocortin receptor 3 [16]) [nM] | SMILES
11 | 100 | 100 | 100 | 100 |  |  |  |  |  |  |  |  |  |  |  |  |  |  |  | N=C(N)NCCC[C@@H]1NC(=O)[C@@H](Cc2ccccc2)NC(=O)[C@H](Cc2cnc[nH]2)NC(=O)c2cc([N+](=O)[O-])ccc2SC[C@@H](C(N)=O)NC(=O)[C@H](Cc2c[nH]c3ccccc23)NC1=O
12 | 0 | 0 | 75 | 0 | inactive | inactive | inactive | inactive | inactive | inactive |  |  |  |  |  |  |  |  |  | N=C(N)NCCC[C@@H]1NC(=O)[C@@H](Cc2ccccc2)NC(=O)[C@H](Cc2cnc[nH]2)NC(=O)c2cc([N+](=O)[O-])ccc2SC[C@@H](C(N)=O)NC(=O)[C@@H](Cc2ccc3ccccc3c2)NC1=O
13 | 0 | 0 | 0 | 0 | inactive | inactive | inactive | inactive | inactive | inactive | inactive |  |  |  |  |  |  | > 10000 |  | N=C(N)NCCC[C@H]1NC(=O)[C@@H](Cc2ccccc2)NC(=O)[C@H](Cc2cnc[nH]2)NC(=O)c2cc([N+](=O)[O-])ccc2SC[C@@H](C(N)=O)NC(=O)[C@H](Cc2c[nH]c3ccccc23)NC1=O
14 | 3 | 110 | > 100 | 0 | inactive |  |  |  |  | inactive |  |  |  |  |  |  |  |  |  | N=C(N)NCCC[C@@H]1NC(=O)[C@@H](Cc2ccccc2)NC(=O)[C@H](Cc2cnc[nH]2)NC(=O)c2cc([N+](=O)[O-])ccc2SC[C@@H](C(N)=O)NC(=O)[C@H](Cc2ccc3ccccc3c2)NC1=O
15 | 0 | > 100 | 0 | 0 | inactive | inactive |  |  |  | inactive | inactive |  |  |  |  |  |  |  |  | N=C(N)NCCC[C@@H]1NC(=O)[C@@H](Cc2ccc3ccccc3c2)NC(=O)[C@H](Cc2cnc[nH]2)NC(=O)c2cc([N+](=O)[O-])ccc2SC[C@@H](C(N)=O)NC(=O)[C@H](Cc2c[nH]c3ccccc23)NC1=O
